Measurements from article PMC12215967 (Scientific Reports, 2025).
“Also recorded” adds a separate entry of the source.

Legend:
[1] = molecular target: CD13 receptor (Homo sapiens, UniProt P15144); assay: competitive cell binding assay; settings: HT-1080 cells, 0.01 to 60.00 µM
[2] = test system: HT-1080 transplanted tumors (CD13 positive expression); assay: T1WI MRI of HT-1080 tumor-bearing mice, T/NT ratio; format: in vivo, human fibrosarcoma in BALB/c nude mice
[3] = test system: APN/CD13; assay: immunohistochemistry of APN/CD13 expression in HT-1080 transplanted tumors; format: in vivo, human fibrosarcoma in BALB/c nude mice; settings: ubenimex 0.5 mg/kg/day i.p., one week / 7 days
How it was run: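 HT-1080 cells, grown in DMEM with 10% FBS at 37 °C and 5% CO2, were inoculated at 5 × 10^6 cells into the right axilla of 8-week BALB/c nude mice. Tumors reached about 1 cm. Test compound was given at 0.5 mg/kg/day i.p. for 7 days. After the day-8 MRI, tumors were harvested, formaldehyde-fixed for 48 h, paraffin-embedded, cut at 5 μm and immunostained for APN/CD13.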

[4] = test system: HT-1080 transplanted tumors; assay: tumor size on transverse MRI, HT-1080; format: in vivo, human fibrosarcoma in BALB/c nude mice
How it was run: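 8-week BALB/c nude mice (~25 g, SPF) bore right-axillary HT-1080 xenografts from 5 × 10^6 cells. At ~1 cm, mice got Gd-labeled probe (200 µg i.p.) and 3.0T T1WI MRI with a small-animal coil (TR 200 ms, TE 2.46 ms, 3 mm slices). Test compound was then given at 0.5 mg/kg/day i.p. for 7 days, with repeat MRI on day 8. Groups were compared by one-way ANOVA.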

[5] = test system: HT-29 transplanted tumors; assay: tumor size on transverse MRI, HT-29; format: in vivo, human colorectal adenocarcinoma in BALB/c nude mice
[6] = proton relaxivity measurement; format: physicochemical; settings: 128 MHz, 298 K
[7] = test system: HT-29 transplanted tumors (CD13 negative expression); assay: T1WI MRI of HT-29 tumor-bearing mice, T/NT ratio; format: in vivo, human colorectal adenocarcinoma in BALB/c nude mice

Chain of CD13 receptor (P15144 whole entry): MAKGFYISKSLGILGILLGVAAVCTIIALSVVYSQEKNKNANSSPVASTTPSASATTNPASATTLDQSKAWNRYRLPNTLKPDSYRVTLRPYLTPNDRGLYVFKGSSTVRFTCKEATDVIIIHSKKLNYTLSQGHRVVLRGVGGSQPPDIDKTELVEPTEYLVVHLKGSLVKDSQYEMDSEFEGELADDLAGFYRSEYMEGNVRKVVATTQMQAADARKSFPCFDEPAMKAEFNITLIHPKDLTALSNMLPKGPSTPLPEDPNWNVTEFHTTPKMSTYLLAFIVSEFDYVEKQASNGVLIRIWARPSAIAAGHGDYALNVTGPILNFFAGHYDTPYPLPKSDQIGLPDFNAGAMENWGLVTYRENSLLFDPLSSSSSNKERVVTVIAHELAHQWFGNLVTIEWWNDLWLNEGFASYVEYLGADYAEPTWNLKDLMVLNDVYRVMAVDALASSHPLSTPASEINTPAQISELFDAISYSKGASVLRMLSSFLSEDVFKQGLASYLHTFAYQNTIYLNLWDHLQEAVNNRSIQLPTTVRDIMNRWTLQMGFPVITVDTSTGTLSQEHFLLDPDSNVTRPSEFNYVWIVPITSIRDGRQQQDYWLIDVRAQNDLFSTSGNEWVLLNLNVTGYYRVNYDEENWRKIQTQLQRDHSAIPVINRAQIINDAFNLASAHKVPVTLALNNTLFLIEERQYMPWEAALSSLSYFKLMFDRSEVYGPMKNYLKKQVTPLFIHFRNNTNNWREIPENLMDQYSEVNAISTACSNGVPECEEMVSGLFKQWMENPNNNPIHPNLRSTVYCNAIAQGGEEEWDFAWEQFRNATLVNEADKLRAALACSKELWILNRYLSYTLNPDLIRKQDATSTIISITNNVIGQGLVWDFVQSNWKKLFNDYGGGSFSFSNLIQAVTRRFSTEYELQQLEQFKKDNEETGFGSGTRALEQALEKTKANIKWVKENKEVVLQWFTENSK

Compound: DOTA-G3CNGRC
- inhibition of 99mTc-DOTA-G3CNGRC binding to the CD13 receptor [1]: inhibited by DOTA-G3CNGRC in a dose-dependent manner

Compound: CC(C)C[C@H](NC(=O)[C@@H](O)[C@H](N)Cc1ccccc1)C(=O)O [ubenimex]
- change in T/NT ratio after treatment ([2]; ubenimex 0.5 mg/kg/day i.p., 7 days, MRI on the 8th day): decreased significantly
- expression of APN/CD13 in HT-1080 grafts after treatment [3]: decreased significantly; also recorded: markedly reduced
- change of tumor size (sum of long and short diameters) ([4]; 7 days of ubenimex treatment): not changing significantly
- sum of the long and short diameters of the tumor, before treatment ([4]; HT-1080, n = 5, before ubenimex, P = 0.39 before vs after): 3.1 ± 0.1 cm
- sum of the long and short diameters of the tumor, after one week ([5]; HT-29, after one week, P = 0.001 vs before): 3.5 ± 0.2 cm
- sum of the long and short diameters of the tumor, before ([5]; HT-29, before, P = 0.001 vs after one week): 2.9 ± 0.1 cm

Compound: O=C([O-])CN1CCN(CC(=O)[O-])CCN(CC(=O)O)CCN(CC(=O)[O-])CC1.[Gd+3] [Gd-DOTA]
- T/NT of HT-1080 xenografts (treated or untreated) compared with HT-29 xenografts ([2]; Gd-DOTA, 1 h post-injection): no significant difference in T/NT values
- tumor signal intensity on T1WI ([2]; HT-1080 xenograft, intraperitoneal injection, before treatment): high signal intensity
- time of peak T/NT value post-injection ([2]; HT-1080 xenografts, i.p. injection, T/NT value-time curve): 1 h
- proton relaxivity R1 [6]: 4.0 mM^− 1S^− 1
- tumor signal intensity on T1WI ([7]; HT-29 xenograft, intraperitoneal injection, before treatment): high signal intensity
- time of peak T/NT value post-injection ([7]; HT-29 xenografts, i.p. injection, T/NT value-time curve): 1 h
